Data from ChEMBL document CHEMBL1156166, “Structural development studies of anti-hepatitis C virus agents with a phenanthridinone skeleton” (Bioorg Med Chem, 2010).
Active and inactive are the calls of the source. No cut-off for these calls is given here.

How the values were obtained:
[1] = Cytotoxicity against human NNC2 cells assessed as decrease in GAPDH RNA level after 3 days by RT-PCR; format: cell-based; details: for CC50 at 72 h: NNC2 cells; for CC50: nnc2, 72 h
In short: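 NNC #2 cells carrying full-genomic HCV RNA replicons were grown in high-glucose DMEM with 10% FBS and 1 mg/mL G418. Cells were seeded at 5 × 10⁴ cells/mL and cultured 24 h at 37 °C. Medium was then replaced with DMEM/10% FBS containing graded compound concentrations for 3 days. HCV RNA and GAPDH RNA were quantified by real-time RT-PCR. EC50 and CC50 are the concentrations lowering each RNA to 50% of control.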

[2] = test system: Hepatitis C virus; test: Antiviral activity against HCV in human NNC2 cells assessed as inhibition of viral RNA replication after 3 days by RT-PCR analysis
[3] = Cytotoxicity against human NNC2 cells assessed as decrease in GAPDH RNA level at 10 uM after 3 days by RT-PCR; format: cell-based; details: for inhibition (INH): nnc2, 72 h, 10 µM; for cytotoxicity at 72 h, 10 µM: NNC2 cells, read-out: INH
[4] = test system: Hepatitis C virus; test: Antiviral activity against HCV in human NNC2 cells assessed as inhibition of viral RNA replication at 10 uM after 3 days by RT-PCR analysis; details: Hepacivirus hominis
[5] = Selectivity index, CC50 for human NNC2 cells to IC50 for Hepatitis C virus; format: functional
[6] = test system: Hepatitis C virus; test: Antiviral activity against HCV in human NNC2 cells assessed as inhibition of viral RNA replication at 10 uM after […] by RT-PCR analysis; format: functional, Hepacivirus hominis
[7] = Hepatitis C virus, NNC2, 3 days, read-out: EC50

CCCCn1c(=O)c2ccccc2c2cc3c(cc21)C(C)(C)CCC3(C)C
CC50 at 72 h [1]: 27.3 µM | EC50 [2, 7]: 18.7 µM

CCCCn1c(=O)c2ccccc2c2cc(C(C)(C)C)ccc21
CC50 at 72 h [1]: 24.9 µM | EC50 [2, 7]: 10.6 µM

CCCCn1c(=O)c2cc3c(cc2c2ccccc21)C(C)(C)CCC3(C)C
CC50 [1]: Not Active | EC50 ([2]; nnc2): Not Active

CCCCn1c(=O)c2ccccc2c2cc(C(C)=O)ccc21
CC50 at 72 h [1]: 27.3 µM | EC50 [2, 7]: 18.7 µM

CCCCn1c(=O)c2c(C)cccc2c2ccccc21
inhibition (INH) [3]: Not Active | inhibition [4]: inactive

CCCCn1c(=O)c2ccccc2c2cc3ccccc3cc21
CC50 at 72 h [1]: 6.3 µM | Selectivity Index [5]: 1.97 | EC50 [2, 7]: 3.2 µM

CCCCn1c(=O)c2cc3ccccc3cc2c2ccccc21
CC50 at 72 h [1]: > 40 µM | Selectivity Index [5]: >3.64 | EC50 [2, 7]: 11 µM

CC1(C)CCC(C)(C)c2cc3c(cc21)c1ccccc1c(=O)n3Cc1ccccc1
CC50 at 72 h [1]: 31.8 µM | EC50 [2, 7]: 21.2 µM

CCCCn1c(=O)c2ccccc2c2cc(CC)ccc21
CC50 at 72 h [1]: 40.5 µM | EC50 [2, 7]: 34.7 µM

CCCCCCn1c(=O)c2ccccc2c2cc(C(O)(C(F)(F)F)C(F)(F)F)ccc21
CC50 at 72 h [1]: 12.2 µM | EC50 [2, 7]: 4.8 µM

CCCCn1c(=O)c2ccccc2c2cc(C(F)(F)F)ccc21
CC50 at 72 h [1]: > 50 µM | EC50 [2, 7]: > 50 µM

O=c1c2ccccc2c2cc(C(O)(C(F)(F)F)C(F)(F)F)ccc2n1CC(F)(F)F
CC50 at 72 h [1]: 30.3 µM | EC50 [2, 7]: 24.8 µM

CCCCn1c(=O)c2ccccc2c2cccc(C)c21
inhibition (INH) [3]: Not Active | inhibition [4]: inactive

CC1(C)CCC(C)(C)c2cc3c(cc21)[nH]c(=O)c1ccccc13
CC50 [1]: Not Active | EC50 ([2]; nnc2): Not Active

CCCCn1c(=O)c2c3ccccc3ccc2c2ccccc21
CC50 at 72 h [1]: > 40 µM | EC50 [2, 7]: 29.9 µM

CCCCn1c(=O)c2ccccc2c2cc(C(C)O)ccc21 (stereo not given)
CC50 at 72 h [1]: 51.4 µM | EC50 [2, 7]: 21.8 µM

CCCCn1c(=O)c2ccc3ccccc3c2c2ccccc21
CC50 at 72 h [1]: 31.4 µM | EC50 [2, 7]: > 31.4 µM

CCCCn1c(=O)c2cccc(C)c2c2ccccc21
cytotoxicity at 72 h, 10 µM [3]: 94.9% | inhibition [4]: inactive

CCCCn1c(=O)c2ccccc2c2ccc(C)cc21
cytotoxicity at 72 h, 10 µM [3]: 70.7% | inhibition [4]: inactive

CCCCn1c(=O)c2ccccc2c2cc(O)ccc21
CC50 at 72 h [1]: 43.7 µM | EC50 [2, 7]: 37.9 µM

CCCCn1c(=O)c2ccccc2c2cc(CO)ccc21
CC50 at 72 h [1]: > 50 µM | EC50 [2, 7]: 21.5 µM

CCCCn1c(=O)c2cc(C)ccc2c2ccccc21
inhibition at 10 µM [6]: 87% | cytotoxicity at 72 h, 10 µM [3]: 88.8%

CCCCn1c(=O)c2ccccc2c2cc(C(C)C)ccc21
CC50 at 72 h [1]: 29.7 µM | EC50 [2, 7]: 16.2 µM

CCCCn1c(=O)c2ccccc2c2cc(C)ccc21
CC50 at 72 h [1]: 38.4 µM | inhibition at 10 µM [6]: 42% | cytotoxicity at 72 h, 10 µM [3]: 98.5% | EC50 [2, 7]: 35.8 µM

CCn1c(=O)c2ccccc2c2cc(C(O)(C(F)(F)F)C(F)(F)F)ccc21
CC50 at 72 h [1]: > 40 µM | EC50 [2, 7]: 14.1 µM

CCCCn1c(=O)c2ccccc2c2ccccc21
CC50 at 72 h [1]: 58.3 µM | inhibition (INH) [3]: Not Active | EC50 [2, 7]: > 58.3 µM | inhibition [4]: inactive

O=c1c2ccccc2c2cc(C(O)(C(F)(F)F)C(F)(F)F)ccc2n1Cc1ccccc1
CC50 at 72 h [1]: 18.2 µM | EC50 [2, 7]: 7.7 µM

CCCCn1c(=O)c2ccccc2c2cc(C(O)(C(F)(F)F)C(F)(F)F)ccc21
CC50 at 72 h [1]: 12.5 µM | EC50 [2, 7]: 3.7 µM

O=c1c2ccccc2c2cc(C(O)(C(F)(F)F)C(F)(F)F)ccc2n1CC1CCCCC1
CC50 at 72 h [1]: 14.4 µM | EC50 [2, 7]: 6.7 µM

CCCCn1c(=O)c2ccccc2c2ccc3ccccc3c21
CC50 at 72 h [1]: 24.3 µM | EC50 [2, 7]: 19.5 µM

CCCCn1c(=O)c2ccccc2c2c3ccccc3ccc21
CC50 at 72 h [1]: 44.5 µM | EC50 [2, 7]: 29.1 µM

CC1(C)CCC(C)(C)c2cc3c(cc21)c1ccccc1c(=O)n3CC1CCCCC1
CC50 [1]: Not Active | EC50 ([2]; nnc2): Not Active

CCCCCCCCCn1c(=O)c2ccccc2c2cc(C(O)(C(F)(F)F)C(F)(F)F)ccc21
CC50 at 72 h [1]: 10.2 µM | EC50 [2, 7]: 8.3 µM

CCCCn1c(=O)c2ccccc2c2cc(F)ccc21
CC50 at 72 h [1]: > 50 µM | EC50 [2, 7]: > 50 µM

CCCCn1c(=O)c2ccccc2c2c(C)cccc21
cytotoxicity at 72 h, 10 µM [3]: 85.2% | inhibition [4]: inactive

CCCCn1c(=O)c2ccccc2c2cc(CCc3ccccc3)ccc21
CC50 at 72 h [1]: 24.1 µM | EC50 [2, 7]: 21 µM

CCCCn1c(=O)c2ccc(C)cc2c2ccccc21
inhibition (INH) [3]: Not Active | inhibition [4]: inactive
